Laboratory results from ChEMBL document CHEMBL1147905, “Novel thyroid hormone receptor antagonists with an N-alkylated diphenylamine skeleton” (Bioorg Med Chem, 2007).
Calls of active or inactive are those of the source. The calls are words filed in the database; no cut-off is given here.

Key:
Type in all cases: functional, cell-based
Details in all cases: COS-1
[1] = target: T1, Thyroid hormone receptor beta (Homo sapiens) (UniProt P10828); test: Antagonist activity at human thyroid hormone receptor beta-1 expressed in COS1 cells by transactivation assay after 40 hrs
T1 sequence (whole entry): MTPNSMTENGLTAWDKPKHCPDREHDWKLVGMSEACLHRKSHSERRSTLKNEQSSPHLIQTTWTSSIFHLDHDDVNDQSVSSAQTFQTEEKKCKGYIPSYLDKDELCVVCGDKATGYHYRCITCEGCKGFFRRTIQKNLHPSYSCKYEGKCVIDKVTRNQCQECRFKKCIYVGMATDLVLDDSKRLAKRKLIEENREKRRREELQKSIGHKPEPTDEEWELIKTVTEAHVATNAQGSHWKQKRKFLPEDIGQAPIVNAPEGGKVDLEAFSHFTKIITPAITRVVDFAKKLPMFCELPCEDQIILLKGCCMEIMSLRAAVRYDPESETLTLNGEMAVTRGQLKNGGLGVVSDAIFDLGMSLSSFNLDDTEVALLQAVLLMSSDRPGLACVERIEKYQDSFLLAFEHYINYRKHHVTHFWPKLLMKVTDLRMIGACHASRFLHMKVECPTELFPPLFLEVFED
Summary of the method: (§1)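 Same COS-1 transfection (pCMX-hTRα1 or pCDNA-hTRβ1 with (TREpal)₃-TKLUC and pCMVβ) and 40 h treatment in charcoal-dextran FBS medium, 0.5% EtOH final. Compounds were added alongside 3 × 10⁻⁹ M T₃. Luciferase was normalised to β-galactosidase and expressed as percent of the T₃-alone value (100%). Means ± SD, n = 3.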

[2] = target: T1, Thyroid hormone receptor beta (Homo sapiens); test: Agonist activity at human thyroid hormone receptor beta-1 expressed in COS1 cells by transactivation assay after 40 hrs
Summary of the method: (§2)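 COS-1 cells were seeded at 8 × 10⁴ per well in 5% FBS/DMEM and grown overnight at 37 °C, 5% CO₂. In serum-free DMEM with Lipofectamine 2000 they were transfected with pCMX-hTRα1 (α1) or pCDNA-hTRβ1 (β1) (100 ng), (TREpal)₃-TKLUC reporter (200 ng) and pCMVβ reference. After 4–5 h, charcoal-dextran FBS medium and compounds (final 0.5% EtOH) were added for 40 h. Read-out was luciferase normalised to β-galactosidase.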

[3] = target: T2, Thyroid hormone receptor alpha (Homo sapiens) (UniProt P10827); test: Antagonist activity at human thyroid hormone receptor alpha-1 expressed in COS1 cells by transactivation assay after 40 hrs; summary of the method: as §1
T2 sequence (whole entry): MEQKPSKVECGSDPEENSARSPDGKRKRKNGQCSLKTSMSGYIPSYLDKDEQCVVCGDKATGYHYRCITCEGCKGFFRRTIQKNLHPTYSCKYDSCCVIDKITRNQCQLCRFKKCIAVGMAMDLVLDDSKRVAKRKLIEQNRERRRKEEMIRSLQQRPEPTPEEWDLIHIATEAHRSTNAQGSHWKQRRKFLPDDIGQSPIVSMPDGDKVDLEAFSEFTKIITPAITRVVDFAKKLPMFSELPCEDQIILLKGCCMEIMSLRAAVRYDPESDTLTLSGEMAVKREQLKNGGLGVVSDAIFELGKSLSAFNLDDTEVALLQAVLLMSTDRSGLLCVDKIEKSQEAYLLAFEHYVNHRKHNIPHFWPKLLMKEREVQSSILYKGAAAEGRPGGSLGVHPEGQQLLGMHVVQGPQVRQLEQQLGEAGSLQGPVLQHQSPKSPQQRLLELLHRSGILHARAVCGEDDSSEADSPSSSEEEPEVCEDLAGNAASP

[4] = target: T2, Thyroid hormone receptor alpha (Homo sapiens); test: Agonist activity at human thyroid hormone receptor alpha-1 expressed in COS1 cells by transactivation assay after 40 hrs; summary of the method: as §2

`Cc1cc(CC2SC(=O)NC2=O)cc(C)c1N(CC(C)C)c1ccc(O)c(C(C)C)c1` (stereo not drawn) was tested, and the Activity [1] was “Active”, the Activity [2] was “inactive” and the Activity [3] was “Active”. The Activity [4] was “inactive”.
With `Cc1cc(CC2SC(=O)NC2=O)cc(C)c1N(Cc1ccccc1)c1ccc(O)c(C(C)C)c1` (stereo not drawn) the Activity [1] was “Active”, the Activity [2] was “inactive” and the Activity [3] was “Active”. The Activity [4] was “inactive”.
`Cc1cc(CC2SC(=O)NC2=O)cc(C)c1N(CC1CC1)c1ccc(O)c(C(C)C)c1` (stereo not drawn) was tested, and the Activity [1] was “Active”, the Activity [2] was “inactive” and the Activity [3] was “Active”. For the same compound, the Activity [4] was “inactive”.
In the case of `Cc1cc(CC2SC(=O)NC2=O)cc(C)c1N(C)c1ccc(O)c(C(C)C)c1` (stereo not drawn), the Activity [1] is reported as “inactive”, the Activity [2] is reported as “Active” and the Activity [3] is reported as “inactive”. For the same compound, the Activity [4] was “Active”.
In the case of `Cc1cc(CC2SC(=O)NC2=O)cc(C)c1N(CC1CCCCC1)c1ccc(O)c(C(C)C)c1` (stereo not drawn), the Activity [1] is reported as “Active”, the Activity [2] is reported as “inactive” and the Activity [3] is reported as “Active”. The Activity [4] was “inactive”.
In the case of `CCCCCCN(c1ccc(O)c(C(C)C)c1)c1c(C)cc(CC2SC(=O)NC2=O)cc1C` (stereo not drawn), the Activity [1] is reported as “Active”, the Activity [2] is reported as “inactive” and the Activity [3] is reported as “Active”. For the same compound, the Activity [4] was “inactive”.
For `CC(C)=CCN(c1ccc(O)c(C(C)C)c1)c1c(C)cc(CC2SC(=O)NC2=O)cc1C` (stereo not drawn), the Activity [1] was “Active”, the Activity [2] was “inactive” and the Activity [3] was “Active”. For the same compound, the Activity [4] was “inactive”.
